In ChEMBL document CHEMBL2390862, “Enmein-type diterpenoid analogs from natural kaurene-type oridonin: Synthesis and their antitumor biological evaluation” (Eur J Med Chem, 2013):

Tests used:
[1] = system: Bel-7402; assay: Induction of apoptosis in human Bel7402 cells assessed as early and late apoptotic cells at 0.15 uM after 2 days by Annexin-V/FITC-propidium iodide staining-based flow cytometry (reference value: 4.8 %); type: functional
[2] = system: Bel-7402; assay: Induction of apoptosis in human Bel7402 cells assessed as late apoptotic cells at 0.6 uM after 2 days by Annexin-V/FITC-propidium iodide staining-based flow cytometry (reference value: 2.2 %); type: functional
[3] = system: Bel-7402; assay: Induction of apoptosis in human Bel7402 cells assessed as increase in caspase 9 expression after 48 hrs by Western blotting analysis; type: functional, cell-based
Procedure, shortened: (§1)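 Bel-7402 cells treated with vehicle control or compound at 0.15, 0.3 or […] (so in the source). Lysates at […] protein per lane (so in the source) separated by 10% SDS-PAGE, transferred to nitrocellulose and immunoblotted, with β-actin measured as reference. Significance vs. vehicle control marked at P < 0.05 and P < 0.01.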

[4] = system: Bel-7402; assay: Induction of apoptosis in human Bel7402 cells assessed as early apoptotic cells at 0.3 uM after 2 days by Annexin-V/FITC-propidium iodide staining-based flow cytometry (reference value: 2.6 %); type: functional
[5] = system: Bel-7402; assay: Induction of apoptosis in human Bel7402 cells assessed as necrotic cells at 0.6 uM after 2 days by Annexin-V/FITC-propidium iodide staining-based flow cytometry (reference value: 1.1 %); type: functional
[6] = system: Bel-7402; assay: Cell cycle arrest in human Bel7402 cells assessed as accumulation at G2/M phase at 0.6 uM after 48 hrs by propidium iodide staining-based FACS analysis (reference value: 12.60 %); type: functional
Procedure, shortened: (§2)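 Bel-7402 cells seeded at 5.0 × 10³ cells/well and incubated 24 h at 37 °C, then exposed to test compound or DMSO solvent control for 48 h. Cells fixed in 70% ethanol, RNase-treated, PI-stained; DNA content of nuclei measured by flow cytometry.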

[7] = system: Bel-7402; assay: Cell cycle arrest in human Bel7402 cells assessed as accumulation at S phase at 0.6 uM after 48 hrs by propidium iodide staining-based FACS analysis (reference value: 39.17 %).; type: functional; procedure, shortened: as §2
[8] = system: Bel-7402; assay: Induction of apoptosis in human Bel7402 cells assessed as early apoptotic cells at 0.15 uM after 2 days by Annexin-V/FITC-propidium iodide staining-based flow cytometry (reference value: 2.6 %); type: functional
[9] = system: Bel-7402; assay: Cell cycle arrest in human Bel7402 cells assessed as accumulation at G1 phase at 0.6 uM after 48 hrs by propidium iodide staining-based FACS analysis (reference value: 48.23 %); type: functional; procedure, shortened: as §2
[10] = system: Bel-7402; assay: Induction of apoptosis in human Bel7402 cells assessed as early and late apoptotic cells at 0.3 uM after 2 days by Annexin-V/FITC-propidium iodide staining-based flow cytometry (reference value: 4.8 %); type: functional
[11] = system: Bel-7402; assay: Cell cycle arrest in human Bel7402 cells assessed as accumulation at S phase at 0.15 uM after 48 hrs by propidium iodide staining-based FACS analysis (reference value: 39.17 %); type: functional; procedure, shortened: as §2
[12] = system: Bel-7402; assay: Induction of apoptosis in human Bel7402 cells assessed as early apoptotic cells at 0.6 uM after 2 days by Annexin-V/FITC-propidium iodide staining-based flow cytometry (reference value: 2.6 %); type: functional
[13] = Cytotoxicity against human CaEs17 cells after 72 hrs by MTT assay; type: functional, cell-based; conditions: CaEs17, 72 h
Procedure, shortened: (§3)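 K562, CaEs-17, Bel-7402 and MGC-803 cells in log phase seeded at 5 × 10⁴ cells/mL, incubated with or without test compounds at 37 °C, 5% CO₂; after 72 h MTT (5 mg/mL stock) added for 4 h, formazan dissolved in DMSO, OD read at 490 nm. Negative reference 0.1% DMSO, Taxol positive control. IC50 as mean ± S.D. of three independent experiments.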

[14] = system: Bel-7402; assay: Cell cycle arrest in human Bel7402 cells assessed as accumulation at G2/M phase at 0.3 uM after 48 hrs by propidium iodide staining-based FACS analysis (reference value: 12.60 %); type: functional; procedure, shortened: as §2
[15] = system: Bel-7402; assay: Cell cycle arrest in human Bel7402 cells assessed as accumulation at G1 phase at 0.15 uM after 48 hrs by propidium iodide staining-based FACS analysis (reference value: 48.23 %); type: functional; procedure, shortened: as §2
[16] = system: Bel-7402; assay: Induction of apoptosis in human Bel7402 cells assessed as increase in caspase 3 expression after 48 hrs by Western blotting analysis; type: functional, cell-based; procedure, shortened: as §1
[17] = system: Bel-7402; assay: Induction of apoptosis in human Bel7402 cells assessed as increase in Fas expression after 48 hrs by Western blotting analysis; type: functional, cell-based; procedure, shortened: as §1
[18] = system: Bel-7402; assay: Cell cycle arrest in human Bel7402 cells assessed as accumulation at G2/M phase at 0.15 uM after 48 hrs by propidium iodide staining-based FACS analysis (reference value: 12.60 %); type: functional; procedure, shortened: as §2
[19] = system: Bel-7402; assay: Induction of apoptosis in human Bel7402 cells after 2 days by Annexin-V/FITC-propidium iodide staining-based flow cytometry; type: functional, cell-based
[20] = system: K562; assay: Cytotoxicity against human K562 cells after 72 hrs by MTT assay; type: functional, cell-based; conditions: K562, 72 h; procedure, shortened: as §3
[21] = system: Bel-7402; assay: Induction of apoptosis in human Bel7402 cells assessed as reduction in Bcl2 expression after 48 hrs by Western blotting analysis; type: functional, cell-based; procedure, shortened: as §1
[22] = system: Bel-7402; assay: Induction of apoptosis in human Bel7402 cells assessed as necrotic cells at 0.3 uM after 2 days by Annexin-V/FITC-propidium iodide staining-based flow cytometry (reference value: 1.1 %); type: functional
[23] = system: Bel-7402; assay: Cell cycle arrest in human Bel7402 cells assessed as accumulation at G1 phase at 0.3 uM after 48 hrs by propidium iodide staining-based FACS analysis (reference value: 48.23 %); type: functional; procedure, shortened: as §2
[24] = system: Bel-7402; assay: Induction of apoptosis in human Bel7402 cells at 0.6 uM after 48 hrs by propidium iodide staining-based FACS analysis (reference value: 1.67 %); type: functional; procedure, shortened: as §2
[25] = system: Bel-7402; assay: Induction of apoptosis in human Bel7402 cells assessed as late apoptotic cells at 0.15 uM after 2 days by Annexin-V/FITC-propidium iodide staining-based flow cytometry (reference value: 2.2 %); type: functional
[26] = system: Bel-7402; assay: Induction of apoptosis in human Bel7402 cells assessed as increase in caspase 8 expression after 48 hrs by Western blotting analysis; type: functional, cell-based; procedure, shortened: as §1
[27] = system: Bel-7402; assay: Cytotoxicity against human Bel7402 cells after 72 hrs by MTT assay; type: functional, cell-based; conditions: Bel-7402, 72 h; procedure, shortened: as §3
[28] = system: Bel-7402; assay: Induction of apoptosis in human Bel7402 cells at 0.3 uM after 48 hrs by propidium iodide staining-based FACS analysis (reference value: 1.67 %); type: functional; procedure, shortened: as §2
[29] = system: MGC-803; assay: Cytotoxicity against human MGC803 cells after 72 hrs by MTT assay; type: functional, cell-based; conditions: MGC-803, 72 h; procedure, shortened: as §3
[30] = system: Bel-7402; assay: Induction of mitochondrial membrane depolarization in human Bel7402 cells assessed as normal cells at 0.3 uM after 48 hrs by JC-1 staining-based flow cytometry; type: functional
[31] = system: Bel-7402; assay: Induction of apoptosis in human Bel7402 cells assessed as viable cells at 0.6 uM after 2 days by Annexin-V/FITC-propidium iodide staining-based flow cytometry (reference value: 94.1 %); type: functional; conditions: Bel-7402, 48 h, read-out: Activity

In the case of `C=C1C(=O)[C@@]23C(=O)O[C@H]4CCC(C)(C)[C@H]5[C@H](O)OC[C@@]45[C@@H]2CC[C@@H]1[C@H]3OC(=O)c1ccc(Cl)cc1`, the Activity [1] is reported as 14.3%, the Activity [2] is reported as 28.1% and the Activity [3] is reported as “Dose-dependent effect”. For the same compound, the Activity [4] was 14.8%, the Activity [5] was 0.7% and the Activity [6] was 28.76%. The Activity [7] was 20.17%, the Activity [8] was 8.8% and the Activity [9] was 51.07%. The Activity [10] was 33.3%, the Activity [11] was 38.72% and the Activity [12] was 22.4%. The IC50 [13] was 280 nM, the Activity [14] was 20.48% and the Activity [15] was 46.18%. For the same compound, the Activity [16] was “Dose-dependent effect”, the Activity [17] was “Dose-dependent effect” and the Activity [18] was 15.1%. The Activity [19] was “Dose-dependent effect”, the IC50 [20] was 240 nM and the Activity [21] was “Dose-dependent effect”. For the same compound, the Activity [22] was 0.3%, the Activity [23] was 50.28% and the Activity [24] was 31.97%. The Activity [25] was 5.5%, the Activity [26] was “Dose-dependent effect” and the IC50 [27] was 870 nM. The Activity [28] was 14.86%, the IC50 [29] was 1220 nM and the Activity [30] was 82.4%. The viability at 0.6 µM [31] was 48.8%.
